Hits are enriched below; roughly 2.1% of the tested compounds scored in any of these assays.
APJ antag: blocks the human apelin receptor APJ | AID 2521 | 330,000 tested, 0.32% active | CHO-K1 APJ beta-arrestin complementation, luminescence | inhibition, % at 20 µM;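 active = inhibition above about 40% at 20 µM, limit read from the data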;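 also: cells challenged with 10 nM apelin-13 agonist together with compound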
EBI2 block: antagonists of human EBI2 receptor; P32249; EBI2 beta-arrestin recruitment, luminescence, 7a,25-OHC stimulated; inhibition, % at 5 µM; 360,000 tested, 0.81% active; in the data active = inhibition above about 38%;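 also: enzyme fragment complementation signal reports receptor beta-arrestin coupling in cells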
m5-HT2A agonist: mouse HTR2A agonism via beta-arrestin recruitment | P35363 | CHO-K1 mHTR2A beta-arrestin complementation, luminescence; percent of 30 µM serotonin response | activation, % at 7.6 µM | 360,000 tested, 0.66% active;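 active = activation above a run cutoff, the mean activation of all tested compounds plus 3 SD, cut at about 14% in these data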
Target sequence (P35363 whole entry, looked up): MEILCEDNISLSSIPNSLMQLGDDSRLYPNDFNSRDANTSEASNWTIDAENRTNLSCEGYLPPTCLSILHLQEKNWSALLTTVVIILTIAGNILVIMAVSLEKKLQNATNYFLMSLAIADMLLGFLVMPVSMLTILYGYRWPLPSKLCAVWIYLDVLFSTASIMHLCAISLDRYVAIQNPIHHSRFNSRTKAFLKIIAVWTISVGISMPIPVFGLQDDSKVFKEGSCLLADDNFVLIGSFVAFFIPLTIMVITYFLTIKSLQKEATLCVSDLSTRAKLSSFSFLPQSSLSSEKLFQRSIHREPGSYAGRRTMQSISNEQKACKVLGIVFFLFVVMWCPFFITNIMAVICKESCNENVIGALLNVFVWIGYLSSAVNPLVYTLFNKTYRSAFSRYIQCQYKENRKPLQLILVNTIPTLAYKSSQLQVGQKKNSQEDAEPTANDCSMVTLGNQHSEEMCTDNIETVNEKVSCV
CXCR6 inh: blocks human CXCR6 beta-arrestin recruitment | O00574 | CHO-K1 PathHunter CXCR6 beta-arrestin, luminescence | inhibition, % at 20 µM | 360,000 tested, 0.36% active | AID 602244; in the data active = inhibition above about 34%, passing the limit was not always enough;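 also: antagonist mode with CXCL16 agonist at 10 nM final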
APJ ag: activates the human apelin receptor APJ; P35414; CHO-K1 APJ PathHunter beta-arrestin, luminescence; 0% DMSO wells, 100% apelin; activation, % at 20 µM; 330,000 tested, 0.11% active; AID 2520;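 active = activation more than six SD over the plate average, tested at 20 µM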
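Assay system: CHO-K1 cells stably expressing ProLink-tagged human APJ and arrestin–beta-gal acceptor. Compound dosing: 20 µM single point, 1% DMSO. Times: 16-18 h seeding, 90 min dark compound exposure, 60 min detection. Detection: beta-gal luminescence. Evaluation: APJ–arrestin association signal. Controls: negative DMSO alone, positive Apelin-13 at 10 nM.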
CCR6 antag: antagonists of human CCR6 receptor | CHO-K1 CCR6 PathHunter beta-arrestin, luminescence, CCL20-stimulated | inhibition, % at 20 µM | 340,000 tested, 0.49% active;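 active = compounds whose inhibition of the agonist-driven luminescence signal at 20 µM reaches about 50%, limit read from the data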;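 also: cells stimulated with CCL20 at 14 nM final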
Hits are given with their value; 0 = inactive; - = no result given; ! = not active in a repeat.

SMILES	APJ antag	EBI2 block	m5-HT2A agonist	CXCR6 inh	APJ ag	CCR6 antag
CC(C)C[C@H]1CN([C@@H](Cc2ccccc2)CN2CCC[C@H]2CN2C(=O)C(=O)NC[C@@H]2Cc2ccc(O)cc2)C(=O)C(=O)N1CC1CCCCCC1	-	0	0	0	-	-
Cc1cn(-c2cc(C(=O)Nc3ccc(C)c(NC(=O)C(=O)c4c[nH]c5ccccc45)c3)cc(C(F)(F)F)c2)cn1	0	0	17!	0	0	0
Nc1nn(S(=O)(=O)c2ccccc2)cc1-c1ccc([N+](=O)[O-])cc1	0	0	0	0	9.9	0
COc1cc2c(cc1OC)C(c1ccc(-c3ccccc3Cl)o1)=NCC2	0	49.1	0	0	0	0
CCC(=O)Nc1ccc(N2CCN(C(=O)c3cccs3)CC2)cc1	0	0	0	0	0	0
COC(=O)c1cccc(NC(=O)CSc2nnc(C)o2)c1	0	0	0	0	0	0
N#CCC(=O)N/N=C/c1c(-c2ccccc2)n(-c2ccccc2)c2ccccc12	0	0	0	0	0	0
NC(=O)c1nsc(C(=O)N(CC(=O)NC2CCCCC2)Cc2ccc(F)cc2)c1N	0	0	0	0	0	0
CCCCNC(=O)C1(C)CCCCN1C(=O)c1ccc2ccccc2n1 (stereo not drawn)	-	0	0	0	-	-
COc1ccc(CNC(=O)C2CCCN(S(=O)(=O)c3ccc(Br)s3)C2)cc1 (stereo not drawn)	0	0	0	0	0	0
O=C(NCc1cccnc1)/C(=C\c1ccc(-c2ccc(Cl)c(Cl)c2)o1)S(=O)(=O)c1ccccc1	-	64	0	0	-	0
O=C(CCc1nnc2ccc(N3CCC4(CC3)OCCO4)nn12)NCc1ccccc1Cl	0	0	0	0	0	0
COc1ccccc1NC(=O)Nc1nc(C(N)Cc2ccc(C(F)(F)F)cc2)cs1 (stereo not drawn)	-	0	0	0	-	-
CC(=O)c1nn(-c2cccc(C)c2)cc1C(=O)c1cccc(Br)c1	0	0	0	0	0	0
O=C1Nc2ccc(Br)cc2/C1=N\N=C\C1=C(N2CCOCC2)C(=C/c2ccccc2)/CC1	-	0	0	41	-	55
O=C(C[n+]1cn(C(F)F)c2ccccc21)c1ccc(OC(F)F)cc1	0	0	0	0	18.3	0
O=[N+]([O-])c1ccc(CS(=O)c2ccccc2)cc1 (stereo not drawn)	-	0	0	0	-	0
CC(=O)c1cccc(OCC(=O)N(CCC2=CCCCC2)c2c(N)n(Cc3ccccc3)c(=O)[nH]c2=O)c1	-	0	0	0	-	0
c1ccc(Cc2nnc(N3CCCCC3)c3ccccc23)cc1	0	0	0	0	0	0
N#C/C(=C\c1ccc(O)c([N+](=O)[O-])c1)c1nc2ccccc2s1	-	0	0	0	-	0
CC(C)C(NC(=O)/C(=C/c1ccco1)NC(=O)c1ccc(Br)o1)C(=O)O (stereo not drawn)	0	0	0	0	0	0
O=C1C(SCCO)=C(SCCO)C(=O)c2ccccc21	0	0	0	103	0	108
COc1ccccc1C(=O)N1CCC(C(=O)c2ccc(F)cc2)CC1	0	0	0	0	0	0
Cc1ccc(S(=O)(=O)/N=C2/C=C(Sc3ncn[nH]3)C(=O)c3ccccc32)cc1	-	0	20	81	-	92
CC1(C)CC(=O)C2=C(C1)Nc1ccccc1N=C2	58	-	-	-	0	-
SMILES	APJ antag	EBI2 block	m5-HT2A agonist	CXCR6 inh	APJ ag	CCR6 antag
O=C(CCNC(=O)c1ccc(Br)cc1)Nc1ccc(S(=O)(=O)N2CCOCC2)cc1	0	0	0	0	0	0
Cc1[nH]c(=O)[nH]c(=O)c1NC(=O)c1ccccc1[N+](=O)[O-]	-	0	0	0	-	-
O=C(N/N=C/c1cc([N+](=O)[O-])ccc1O)C1CCCCC1	0	75.8	0	0	0	0
CCOC(=O)c1csc(Nc2nc3ccc(F)cc3s2)n1	42	0	0	0	0	0
CC(C)c1ccc(OCC(=O)Nc2ccc3oc(=O)ccc3c2)cc1	0	0	0	0	0	0
O=C(Nc1ccc(CN2CCCCC2)cc1)c1sc2ccccc2c1Cl	0	0	0	0	0	0
Cc1cccc(C(=O)Nc2ccc(S(=O)(=O)N3CCOCC3)cc2)c1[N+](=O)[O-]	0	0	0	0	0	0
C/C(=N/NC(=O)CN(c1ccccc1)S(=O)(=O)c1ccccc1)c1ccccc1O	0	0	0	0	0	0
CCOc1cccc2sc(N(CCCN(C)C)C(=O)c3ccc(S(=O)(=O)N4CCc5ccccc5C4)cc3)nc12	0	0	0	0	0	0
O=C(C(Cc1ccccc1)N1C(=O)C2C3C=CC(C3)C2C1=O)N1CCCCC1 (stereo not drawn)	0	0	0	0	0	108
O=C(/C=C/c1ccccn1)c1cc(Br)ccc1O	0	0	0	0	0	59.3
Cn1cc(C2=C(c3ccc(Cl)cc3Cl)C(=O)NC2=O)c2ccccc21	0	49.5	0	0	0	0
COC(=O)c1ccncc1C(=O)Nc1ccc(Oc2ncc(C(F)(F)F)cc2Cl)cc1	0	0	0	0	0	0
COc1ccc2ccc(O)c(CN(C)CC(=O)Nc3ccccc3C(F)(F)F)c2c1	0	0	0	0	0	0
CC(C)OC(=O)c1sc2nc(-c3ccccc3)ccc2c1N	0	48.4	0	0	0	0
CCOc1cc(C=C(C(=O)OC)C(=O)OC)ccc1OCc1ccc([N+](=O)[O-])cc1	0	59	0	0	0	0
CN(C)c1nc(N/N=C/c2ccccc2O)nc(Nc2ccc(F)cc2)n1	0	0	0	68.0	0	70.7
COc1ccc(N2CSC3=C(C#N)C(c4cc(OC)ccc4OC)CC(=O)N3C2)c(OC)c1 (stereo not drawn)	0	0	0	0	0	0
CC1=NOC(=O)/C1=C\c1ccc(-c2ccc(Br)cc2C(=O)O)o1	0	0	0	0	0	0
Cc1c(N=C2C=CC(=O)c3ccccc32)c(=O)n(-c2ccccc2)n1C	-	0	0	0	-	75
Cc1cc(C)n2nc3ccccc3c2n1	0	0	0	0	0	0
Cc1nnc(N)s1	0	0	0	0	0	0
COC(=O)c1ccccc1NC1=C/C(=N\S(=O)(=O)c2ccc(C(=O)O)cc2)c2ccccc2C1=O	0	0	0	0	0	55.0
CC1=NOC(=O)/C1=C\c1ccc(-c2ccc(Br)cc2)o1	-	0	0	41.4	-	76.1
O=C(N/N=C/c1cc(Cl)cc(Cl)c1O)c1ccncc1	0	68	0	0	0	0
CCC1=NN(C(=O)c2ccccc2O)C(O)(c2ccccc2)C1 (stereo not drawn)	0	0	0	0	0	0
